In ChEMBL document CHEMBL4052624, “Metallo-β-lactamase inhibitors by bioisosteric replacement: Preparation, activity and binding” (Eur J Med Chem, 2017):
≈ marks a conversion by molar mass, not a printed value. Calls of active or inactive are those of the source. The calls are words filed in the database; no cut-off is given here.

Tests used:
Beta-lactamase VIM-2 = Beta-lactamase VIM-2 (Pseudomonas aeruginosa, UniProt Q9K2N0); experiment: Inhibition of Pseudomonas aeruginosa 301-5473 6His-tagged VIM-2 (V27 to E268 residues) expressed in Escherichia coli BL21 Star(DE3) pLysS using nitrocefin as substrate preincubated for 5 mins followed by substrate addition by spectrophotometric analysis
Method in brief: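 Purified VIM-2 and GIM-1 were each used at 10 nM in 50 mM HEPES pH 7.2 with ZnCl₂ and BSA. Each enzyme was preincubated with inhibitor at 25 °C for 5 min, using sixteen concentrations in a 2-fold series. Nitrocefin was then added and the absorbance rise at 482 nm was read. Initial velocities, measured in triplicate, were fitted to log[inhibitor] vs response curves to give IC50. Line 3 is the ratio of the two IC50s.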

GIM-1 protein = GIM-1 protein (Pseudomonas aeruginosa, UniProt Q704V1); experiment: Inhibition of Pseudomonas aeruginosa 6His-tagged GIM-1 (Q19 to D250 residues) expressed in Escherichia coli BL21 Star(DE3) pLysS using nitrocefin as substrate preincubated for 5 mins followed by substrate addition by spectrophotometric analysis
Method in brief: (§1)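 His-tagged enzyme, TEV-cleaved, ~95% pure by SDS-PAGE. 10 nM enzyme with 16 inhibitor concentrations in a 2-fold series, in 50 mM HEPES pH 7.2 with ZnCl2 and BSA, preincubated 5 min at 25 °C. Then 100 µM substrate added: imipenem for NDM-1 read at 260 nm, nitrocefin for GIM-1 read at 482 nm. Initial rates in triplicate, fitted to a log[inhibitor] dose–response curve for IC50.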

[1] = Inhibition of Klebsiella pneumoniae 6His-tagged NDM1 (G36 to R280 residues) expressed in Escherichia coli BL21 Star(DE3) pLysS using imipenem as substrate preincubated for 5 mins followed by substrate addition by spectrophotometric analysis; method in brief: as §1
[2] = target: Beta-lactamase VIM-2 (Pseudomonas aeruginosa) (UniProt Q9K2N0); experiment: Inhibition of Pseudomonas aeruginosa 301-5473 VIM-2 expressed in Escherichia coli SNO3 whole cells using nitrocefin as substrate at 250 uM preincubated for 20 mins followed by substrate addition measured every min up to 60 mins by spectrophotometric analysis relative to control
Method in brief: (§2)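 β-lactamase-negative E. coli SNO3 carrying blaVIM-2, blaGIM-1 or blaNDM-1 in pET26b(+). Hydrolysis of the reporter substrate followed as the initial slope over up to 60 min. Percent inhibition calculated from slopes relative to a no-inhibitor control; EDTA used as positive control.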

[3] = target: GIM-1 protein (Pseudomonas aeruginosa) (UniProt Q704V1); experiment: Inhibition of Pseudomonas aeruginosa GIM-1 expressed in Escherichia coli SNO3 whole cells using nitrocefin as substrate at 250 uM preincubated for 20 mins followed by substrate addition measured every min up to 60 mins by spectrophotometric analysis relative to control; method in brief: as §2
Klebsiella pneumoniae [4] = experiment: Inhibition of Klebsiella pneumoniae NDM1 expressed in Escherichia coli SNO3 whole cells using imipenem as substrate at 250 uM preincubated for 20 mins followed by substrate addition measured every min up to 60 mins by spectrophotometric analysis relative to control; method in brief: as §2
Pseudomonas aeruginosa [5] = experiment: Selectivity ratio of IC50 for Pseudomonas aeruginosa 6His-tagged GIM-1 (Q19 to D250 residues) expressed in Escherichia coli BL21 Star(DE3) pLysS to IC50 for Pseudomonas aeruginosa 301-5473 6His-tagged VIM-2 (V27 to E268 residues) expressed in Escherichia coli BL21 Star(DE3) pLysS
[6] = Selectivity ratio of IC50 for Pseudomonas aeruginosa 6His-tagged GIM-1 (Q19 to D250 residues) expressed in Escherichia coli BL21 Star(DE3) pLysS to IC50 for Klebsiella pneumoniae 6His-tagged NDM1 (G36 to R280 residues) expressed in Escherichia coli BL21 Star(DE3) pLysS
[7] = target: Beta-lactamase VIM-2 (Pseudomonas aeruginosa) (UniProt Q9K2N0); experiment: Inhibition of VIM-2 in Pseudomonas aeruginosa K34-7 assessed as potentiation of meropenem-induced antimicrobial activity by measuring meropenem MIC at 125 uM after 20 hrs (reference value: 32 to 64 mg/L)
Klebsiella pneumoniae [8] = experiment: Inhibition of NDM-1 in Klebsiella pneumoniae K66-45 assessed as potentiation of meropenem-induced antimicrobial activity by measuring meropenem MIC at 125 uM after 20 hrs (reference value: 32 to 64 mg/L)
Pseudomonas aeruginosa [9] = experiment: Growth inhibition of Pseudomonas aeruginosa K34-7 after 20 hrs
Klebsiella pneumoniae [10] = experiment: Growth inhibition of Klebsiella pneumoniae K66-45 after 20 hrs
Escherichia coli [11] = experiment: Inhibition of VIM-29 in Escherichia coli 50639799 assessed as potentiation of meropenem-induced antimicrobial activity by measuring meropenem MIC at 125 uM after 20 hrs (reference value: 8 to 32 mg/L)
Escherichia coli [12] = experiment: Growth inhibition of Escherichia coli 50639799 after 20 hrs

Chain of GIM-1 protein (Q704V1 whole entry, the tested form may be a part): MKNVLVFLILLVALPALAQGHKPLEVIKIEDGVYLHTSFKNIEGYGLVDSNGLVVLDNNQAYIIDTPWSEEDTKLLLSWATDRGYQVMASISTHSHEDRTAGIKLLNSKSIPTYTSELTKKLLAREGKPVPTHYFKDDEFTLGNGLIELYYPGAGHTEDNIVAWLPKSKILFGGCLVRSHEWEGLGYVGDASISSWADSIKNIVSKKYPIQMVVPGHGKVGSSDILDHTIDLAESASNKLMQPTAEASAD
Chain of GIM-1 protein (Pseudomonas aeruginosa) (Q704V1 as listed by the source): as the sequence (Q704V1 whole entry, the tested form may be a part) above

Row | SMILES | IC50 (Beta-lactamase VIM-2) [µM] | IC50 (GIM-1 protein; read-out: IC50) [µM] | IC50 ([1]; read-out: IC50) [µM] | inhibition [2] | inhibition [3] | inhibition (Klebsiella pneumoniae [4]) | Ratio IC50 (Pseudomonas aeruginosa [5]) | Ratio IC50 [6] | MIC [7] [µg/mL] | MIC (Klebsiella pneumoniae [8]) [µg/mL] | MIC (Pseudomonas aeruginosa [9]) [µg/mL] | MIC (Klebsiella pneumoniae [10]) [µg/mL] | MIC (Escherichia coli [11]) [µg/mL] | MIC (Escherichia coli [12]) [µg/mL] | IC50 (GIM-1 protein) | IC50 [1]
1 | O=P(O)(O)C(CO)CCc1ccccc1 (configuration not stated) | 27 to 35 | 99 | 59 | 61% | 23% | 3.75% |  |  |  |  |  |  |  |  |  | 
2 | O=P(O)(O)C(CS)CCCCc1ccccc1 (configuration not stated) | 8.6 | 16 | 8.5 | 94% | 31% | 42% | 2 to 4 | 2 to 4 |  |  |  |  |  |  |  | 
3 | CC(=O)SCC(CCCCc1ccccc1)P(=O)(O)O (configuration not stated) | 1.8 | 20 | 2.5 | 97% | 50% | 37% |  |  | 32 | 32 | > 500 | > 500 | 2 |  |  | 
4 | CCOP(=O)(OCC)C(CCCc1ccccc1)CSC(C)=O (configuration not stated) | 34 | 26 |  | 14% | 21% | inactive |  |  | 32 | 64 | > 1000 | > 1000 | 4 to 8 | > 1000 |  | 
5 | O=P(O)(O)C(CO)CCCCc1ccccc1 (configuration not stated) | 4.5 | > 10 | 127 | 88% | 14% | 4% |  |  |  |  |  |  |  |  |  | 
6 | CCOP(=O)(OCC)C(CCc1ccccc1)CSC(C)=O (configuration not stated) | 133 | 18 |  | 17% | 25% | inactive |  |  |  |  |  |  |  |  |  | 
7 | CCOP(=O)(OCC)C(CS)CCCc1ccccc1 (configuration not stated) | 0.38 | 0.31 | 1.8 | 79% | 48% | 62% |  |  | 32 | 32 | > 500 | > 500 | 8 |  |  | 
8 | CCOP(=O)(OCC)C(CO)CCCc1ccccc1 (configuration not stated) | > 10 | > 10 | > 10 | inactive | inactive | inactive |  |  |  |  |  |  |  |  |  | 
9 | c1ccc(CCCC(CSC2CCCCC2)c2nnn[nH]2)cc1 (configuration not stated) | 5 | 36 to 162 | 10 | 73% | 8% | inactive |  |  |  |  |  |  |  |  |  | 
10 | O=P(O)(O)C(CS)CCc1ccccc1 (configuration not stated) | 7.8 | 23 | 5.9 | 92% | 37% | 42% | 2 to 4 | 2 to 4 | 32 | 32 | > 500 | > 500 | 4 |  |  | 
11 | CC(=O)SCC(Cc1ccccc1)c1nnn[nH]1 (configuration not stated) | 67 | 203 | 81 | 76% | 55% | 32% |  |  |  |  |  |  |  |  |  | 
12 | CC(=O)SCC(CCc1ccccc1)P(=O)(O)O (configuration not stated) | 2.3 | 12 | 2.9 | 94% | 40% | 39% |  |  |  |  |  |  |  |  |  | 
13 | O=P(O)(O)C(CO)CCCc1ccccc1 (configuration not stated) | 34 | > 10 | 77 | 66% | 16% |  |  |  |  |  |  |  |  |  |  | 
14 | O=P(O)(O)C(CS)CCCc1ccccc1 (configuration not stated) | 33.2 | 28 | 7.1 | 95% | 46% | 45% |  |  | 32 | 32 | 1000 (≈ 3840 µM) | 1000 (≈ 3840 µM) | 1 | > 1000 |  | 
15 | CCOP(=O)(OCC)C(CCCCc1ccccc1)CSC(C)=O (configuration not stated) | 20 | 13 |  | 12% | 25% | inactive |  |  |  |  |  |  |  |  |  | 
16 | CCOP(=O)(OCC)C(CS)CCCCc1ccccc1 (configuration not stated) | 1.67 |  |  |  |  |  |  |  |  |  |  |  |  |  | Nd(Insoluble) | Nd(Insoluble)
17 | CCOP(=O)(OCC)C(CO)CCc1ccccc1 (configuration not stated) | > 10 | > 10 | > 10 |  |  |  |  |  |  |  |  |  |  |  |  | 
18 | SCC(CCCc1ccccc1)c1nnn[nH]1 (configuration not stated) | 28 | 68 | 12 | 67% | 25% | 16% |  |  |  |  |  |  |  |  |  | 
19 | CC(=O)SCC(CCCc1ccccc1)P(=O)(O)O (configuration not stated) | 4.7 | 26 | 6.6 | 95% | 37% | 38% |  |  | 32 | 32 | > 500 | > 500 | 1 | > 1000 |  | 
20 | CCOP(=O)(OCC)C(CO)CCCCc1ccccc1 (configuration not stated) | > 10 | 280 | > 10 | inactive | 4% | 1% |  |  |  |  |  |  |  |  |  | 
21 | CC(=O)SCC(CCCc1ccccc1)c1nnn[nH]1 (configuration not stated) | 42 | 162 to 163 | 144 | 77% | 20% |  |  |  |  |  |  |  |  |  |  | 
